Assay outcomes (PubChem)
NALP3 yeast inh: NALP3 inhibition in yeast; Yeast reconstituted NLRP3/ASC/caspase-1, beta-gal luminescence, 24 h; hit rate 0.39% among 330,000; inhibition, % at 10 µM; AID 2825;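 active = inhibition of 50% or more; inactive = inhibition below 50%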;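 also: plate controls were induced DMSO wells for no effect and uninduced yeast grown without galactose for full effect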
Calb FLC: affects C. albicans growth with fluconazole. C. albicans CaCi-2 + fluconazole, Alamar Blue growth, 48 h. growth inhibition, % (test concentration not listed). hit rate 0.57% among 300,000;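 active = growth inhibition above about 58% in most replicates, limit read from the data, passing the limit was not always enough; inconclusive = exactly half the replicates above a set limit; inactive = most replicates below a set limit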;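 also: all wells also contain fluconazole at 8 µg/ml as a sub-toxic cotreatment; 0% = median of DMSO wells and 100% = median of geldanamycin control wells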
UCH37 DUB inh: human UCH37 deubiquitinating enzyme inhibition | purified proteasome/UCH37, Ub-AMC cleavage fluorescence | inhibition, % (no concentration beside the values) | hit rate 0.33% among 330,000;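 active = mean inhibition over replicate wells above about 20%, limit read from the data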;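 also: 0% = compound-free wells with enzyme and 100% = wells lacking proteasome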
Target sequence (Q9Y5K5 whole entry, looked up): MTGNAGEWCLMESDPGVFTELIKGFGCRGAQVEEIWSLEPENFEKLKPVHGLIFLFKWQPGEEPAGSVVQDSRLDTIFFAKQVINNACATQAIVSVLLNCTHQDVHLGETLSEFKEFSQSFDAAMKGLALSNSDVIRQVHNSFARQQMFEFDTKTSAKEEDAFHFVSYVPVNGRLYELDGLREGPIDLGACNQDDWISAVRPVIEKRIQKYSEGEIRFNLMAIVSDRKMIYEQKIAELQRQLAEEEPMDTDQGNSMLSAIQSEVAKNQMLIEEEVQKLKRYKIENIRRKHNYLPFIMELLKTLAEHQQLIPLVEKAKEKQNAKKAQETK
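Material: human UCH37 enzyme supplied as purified proteasome complex. Measure: % inhibition of Ub-AMC cleavage fluorescence. Medium: pH 7.4 Tris-HCl (50 mM) with ovalbumin, ATP-MgCl2, DTT. Times: 30 min preincubation with enzyme, 25 min cleavage at room temperature. Detection: AMC fluorescence intensity at 355/460 nm.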
ATG4B inh: inhibitors of human ATG4B cysteine protease. Q9Y4P1. ATG4B cleavage of LC3-PLA2, NBD-HPC fluorescence, 1 h. inhibition, % at 8.33 µM. hit rate 0.51% among 340,000; in the data active = inhibition above about 40%
NALP1 inh: blocks the NALP1 inflammasome reconstituted in yeast; hit rate 0.61% among 280,000; inhibition, % at 10 µM; S. cerevisiae NALP1/ASC/caspase-1 growth, X-gal OD620, 72 h; in the data active = inhibition mostly above about 24%, no sharp cut-off; inactive = mostly below about 32%
ALR inh: inhibitors of human sulfhydryl oxidase ALR | P55789 | purified ALR, DTT oxidation, H2O2 HRP-luminol luminescence | inhibition, % (no concentration beside the values) | hit rate 3.8% among 290,000;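 active = mean replicate inhibition above about 79%, with every replicate also reaching it, limit read from the data; inconclusive = only one of the two criteria met; inactive = mean below limit and not every replicate reaching it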
Target sequence (P55789 whole entry, looked up): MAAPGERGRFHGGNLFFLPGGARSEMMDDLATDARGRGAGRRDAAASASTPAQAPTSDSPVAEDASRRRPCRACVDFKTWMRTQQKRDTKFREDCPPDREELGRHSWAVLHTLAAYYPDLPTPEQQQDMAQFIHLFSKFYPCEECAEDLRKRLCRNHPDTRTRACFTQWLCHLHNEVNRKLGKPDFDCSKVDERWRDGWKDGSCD
The depositor's hits bear a star. Sampled rows, rich in hits. Any-hit rate of the full collection: about 4.8%.

`CC(=O)c1ccc(-c2ccc(/C=C(/Sc3n[nH]c(C)n3)C(=O)O)o2)cc1` gave NALP3 yeast inh 18.7, Calb FLC 0.9, UCH37 DUB inh 20.9*, ATG4B inh 1.4, NALP1 inh 23.5 and ALR inh 14.8.
For OCCN(C=NC1=NN(c2cccc(C(F)(F)F)c2)CC1)CCO the results were NALP3 yeast inh -0.1, Calb FLC -34.4, UCH37 DUB inh 6.4, ATG4B inh 6.4 and NALP1 inh 12.7.
For CCCc1c(C(=O)NN=C/C(C)=C/c2ccccc2)nnn1-c1nonc1N the results were UCH37 DUB inh 3.8.
`C/C(C=NNC(=O)c1c(Br)cnn1C)=C\c1ccccc1` gave UCH37 DUB inh 5.6.
CC(=NOC(=O)c1c(-c2ccccc2Cl)noc1C)c1cnccn1 was read as UCH37 DUB inh 1.5.
CCCc1cc(=O)[nH]c(N=C(N)Nc2ccccc2)n1 was read as UCH37 DUB inh 3.9.
Screening CCOC(=O)CSc1ccc(C(=O)N2CCN(C)CC2)cc1[N+](=O)[O-] returned NALP3 yeast inh -13.1, Calb FLC 102.0*, UCH37 DUB inh 2.5, ATG4B inh -10.0, NALP1 inh -20.4 and ALR inh -2.3.
`COc1ccc(/C=N/NC(=O)C2C3CCCCC32C)cc1OC` (configuration not stated) gave NALP3 yeast inh 10.6, Calb FLC -9.7, ATG4B inh 5.3, NALP1 inh 6.8 and ALR inh -4.2.
CCC(c1ccc(O)c(O)c1)C(CC)c1ccc(O)c(O)c1 (configuration not stated) was read as UCH37 DUB inh 2.9 and ATG4B inh -4.6.
COc1cc(/C=C2\C(=N)N3N=CSC3=NC2=O)ccc1OS(=O)(=O)c1ccccc1 was read as NALP3 yeast inh 8.1, Calb FLC -4.3, UCH37 DUB inh 6.3, ATG4B inh 3.7, NALP1 inh 8.5 and ALR inh 98.0*.
For Cc1cccc(CSC2=NCCN2S(=O)(=O)c2ccc(F)cc2)c1 the results were NALP3 yeast inh 22.7, Calb FLC 6.7, UCH37 DUB inh 4.6, ATG4B inh -0.8, NALP1 inh 17.3 and ALR inh -5.3.
`O=C(CNC(=O)c1cccc(Br)c1)NN=Cc1cccnc1` gave UCH37 DUB inh -0.1.
COc1ccc(C(C[N+](=O)[O-])C2(c3ccc(OC)c(OC)c3)C(=O)c3ccccc3C2=O)cc1 (configuration not stated) was read as Calb FLC -6.5, ATG4B inh -2.0, NALP1 inh 103.8* and ALR inh 62.0.
Screening CCN(CC)c1ccc(C(=O)NN=C(C)c2cccc(OC)c2)cc1 returned UCH37 DUB inh 6.2.
Screening CC(=O)Nc1ccccc1NC(=O)CC(C)=NNC(=O)c1ccccn1 returned UCH37 DUB inh 0.1.
For CCOc1cc(/C=C2\C(=O)NN(c3ccccc3)C2=O)cc([N+](=O)[O-])c1O the results were NALP3 yeast inh -38.6, Calb FLC 94.7*, UCH37 DUB inh 17.0, ATG4B inh -1.0, NALP1 inh -12.0 and ALR inh 95.4*.
For CN(c1ccccc1)c1ccc(/C=C(/CCC(=O)O)c2nc3ccccc3s2)cc1[N+](=O)[O-] the results were UCH37 DUB inh 13.2 and ATG4B inh 23.4.
`CC(=O)NS(=O)(=O)c1ccc(NC(=O)c2cccc(S(=O)(=O)N3CCc4ccccc43)c2)cc1` gave NALP3 yeast inh -5.2, Calb FLC -3.8, UCH37 DUB inh 2.6, ATG4B inh -3.5, NALP1 inh 8.2 and ALR inh 96.8*.
`CCc1sc(N(C(=O)Cc2ccccc2)c2ccc(F)cc2)nc1-c1ccccc1` gave NALP3 yeast inh 14.4, Calb FLC -2.2, UCH37 DUB inh 24.3*, ATG4B inh 0.5, NALP1 inh -12.2 and ALR inh 0.2.
For Cc1cccc(NC(=S)NNC(=O)c2ccc(O)cc2O)c1C the results were NALP3 yeast inh 20.8, Calb FLC 3.4, UCH37 DUB inh 1.6, ATG4B inh 4.7, NALP1 inh -4.1 and ALR inh 98.8*.
`Cc1ccc(NNC(=O)c2ccno2)c(C)c1` gave NALP3 yeast inh 13.8, Calb FLC 41.2, UCH37 DUB inh 0.5, ATG4B inh -4.5, NALP1 inh 22.8 and ALR inh 99.2*.
COc1nccnc1NS(=O)(=O)c1ccc(NC(=S)NC(=O)c2ccc(F)cc2)cc1 was read as NALP3 yeast inh 14.0, Calb FLC -2.8, UCH37 DUB inh 3.3, ATG4B inh -2.9, NALP1 inh 17.1 and ALR inh 63.0.
`NCCSc1c(-c2ccccc2)[nH]c2ccccc12` gave NALP3 yeast inh 25.3, Calb FLC 6.8, UCH37 DUB inh -10.9, ATG4B inh 5.2, NALP1 inh 16.2 and ALR inh 97.3*.
CCCCn1c(/C=C/c2ccco2)nc2ccccc21 was read as NALP3 yeast inh 7.6, Calb FLC -15.9, UCH37 DUB inh -49.2, ATG4B inh 9.4 and NALP1 inh 54.9*.
For Cc1ccc(C=NNC(=O)c2nnn(-c3nonc3N)c2CNc2ccccc2)cc1 the results were UCH37 DUB inh 6.4.
Screening Cc1ccc(NC(=O)NNC(=O)c2cc3ccccc3cc2O)c(C)c1 returned NALP3 yeast inh 13.5, Calb FLC 81.8*, UCH37 DUB inh 6.2, ATG4B inh -4.3, NALP1 inh 1.1 and ALR inh 2.9.
For Cc1noc(C)c1S(=O)(=O)NCCN1CCN(c2ccccc2)CC1 the results were NALP3 yeast inh 26.2, Calb FLC 2.1, UCH37 DUB inh -0.6, ATG4B inh -11.5, NALP1 inh 3.8 and ALR inh 85.8*.
Screening O=C(NN=Cc1cccnc1)c1cccs1 returned UCH37 DUB inh -2.2.
COC(=O)c1c(NC(C)=O)sc(C)c1C was read as NALP3 yeast inh 16.9, Calb FLC -4.7, UCH37 DUB inh 4.5, ATG4B inh 20.4 and NALP1 inh 12.3.
Screening COc1ccc2c(c1)c(C(=O)CN1CCC3(CC1)OCCO3)c(C)n2C returned NALP3 yeast inh 2.8, Calb FLC -16.5, UCH37 DUB inh 27.4*, ATG4B inh -0.7, NALP1 inh 1.3 and ALR inh -6.9.
CC(C)(C)c1ccc(C=NNc2ccc(C(=O)O)cc2)cc1 was read as UCH37 DUB inh 9.3.
`C=CCc1c(C)nc(C)nc1N/N=C/c1ccc(N(C)C)cc1` gave NALP3 yeast inh 18.0, Calb FLC 3.2, ATG4B inh -9.8, NALP1 inh 13.8 and ALR inh 98.8*.
Screening CCc1c(O)nc(SCC(=O)c2ccccc2)n(-c2ccccc2)c1=O returned NALP3 yeast inh 2.4, Calb FLC 0.2, UCH37 DUB inh 4.0, ATG4B inh 5.3 and ALR inh 99.0*.
